Source: PubChem
Hep lipid drop – hepatic lipid droplet formation modulation; AML12 mouse hepatocytes, oleate lipid droplets, BODIPY imaging; inhibition, % at 6.5 µM; 0.4% of 240,000 active; AID 1656;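 active means lipid droplet intensity inhibited by at least 50%, with more than 500 cells counted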
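Material: mouse AML12 hepatocyte cell line, fixed after treatment; Timing: compound with oleate, overnight; Technique: high-content imaging of BODIPY-stained droplets and DAPI nuclei; Probe or stimulus: oleate, 100 µM final; Dosing: compound at 6.5 µM only.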
MrgX1 antagonist – human MrgX1 receptor antagonism, primary screen. Q96LB2. MRGX1-HEK293 calcium flux, Fluo-4, BAM8-22 antagonism; active compounds read low. B-score at 10 µM. 1.3% of 310,000 active. AID 588676;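 active means calcium-response B-score plate-corrected more than 3 library SD below zero, starting fluorescence within 5 deviations, no agonist response on first addition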;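 further: peak minus trough fluorescence over baseline after final BAM8-22 challenge near maximal dose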
Target sequence (Q96LB2 whole entry, looked up): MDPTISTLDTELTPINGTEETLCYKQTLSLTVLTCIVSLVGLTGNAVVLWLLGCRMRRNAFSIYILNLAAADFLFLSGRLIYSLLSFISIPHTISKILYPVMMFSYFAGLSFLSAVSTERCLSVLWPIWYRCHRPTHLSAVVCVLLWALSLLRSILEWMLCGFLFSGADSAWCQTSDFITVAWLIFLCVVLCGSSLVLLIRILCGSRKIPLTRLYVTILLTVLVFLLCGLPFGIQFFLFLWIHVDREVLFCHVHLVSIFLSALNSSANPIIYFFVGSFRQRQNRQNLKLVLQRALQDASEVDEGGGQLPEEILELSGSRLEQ
RGS4 block – inhibitors of human RGS4; P49798; HEK293 M3R/RGS4 inducible, Fluo-4 calcium flux; active compounds read high; triggered by carbachol at its EC20; B-score at 10 µM; 0.45% of 310,000 active;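 active means B-score, a plate-corrected calcium signal, over three deviations above library mean, with baseline fluorescence within five deviations of library mean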;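 further: RGS4 expression induced by doxycycline in cells with stable M3 receptor; B-score is computed from the integrated fluorescence ratio over baseline after carbachol; higher B-score means a larger calcium signal and so more RGS4 inhibition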
Target sequence (P49798 whole entry, looked up): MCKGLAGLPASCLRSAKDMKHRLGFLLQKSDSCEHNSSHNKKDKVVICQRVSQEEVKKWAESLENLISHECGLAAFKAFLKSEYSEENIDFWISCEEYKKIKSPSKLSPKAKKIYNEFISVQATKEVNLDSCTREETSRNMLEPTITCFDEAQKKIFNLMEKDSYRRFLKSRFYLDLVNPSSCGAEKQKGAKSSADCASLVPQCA
MrgX1 agonist – human MrgX1 receptor agonism, primary screen | Q96LB2 | MrgX1-HEK293 cells, Fluo-4 calcium fluorescence, agonist mode; active compounds read high | B-score at 10 µM | 0.44% of 310,000 active;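 active means calcium response B-score plate-corrected fluorescence ratio at least 3 library SD, with starting fluorescence B-score inside 5 SD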
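Material: MrgX1-expressing HEK293 cells; input: 15,000 cells per well; doses: test compound given as first of three sequential additions; schedule: overnight plating before 1 h dye loading; technique: Fluo-4 NW calcium-flux fluorescence, kinetic read; evaluation: baseline-normalised fluorescence change ratio, B-scored; control set: plate-wise positive and negative controls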
RGS4 act – RGS4 potentiation or activation | HEK293 M3R/inducible RGS4, carbachol calcium flux Fluo4; active compounds read low | B-score at 10 µM | 0.92% of 310,000 active;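 active means B-score of the integrated calcium signal more than 4 SD below the library mean, with starting fluorescence not abnormally high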;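 further: negative B-score means reduced calcium response which marks RGS4 activation or potentiation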
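Material: Inducible-RGS4 HEK293 cells carrying M3 receptor; also added: carbachol at ECmax as muscarinic agonist stimulus; incubation: compound preincubation 20 min at room temperature before agonist; signal: Fluo4-AM (2 µM) calcium-flux fluorescence, kinetic read; measure: integrated calcium ratio converted to B score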
MrgX1 allo act – allosterically activates human MrgX1 receptor signaling. B-score at 10 µM. AID 588675. Q96LB2. 0.63% of 310,000 active. MrgX1-HEK293, Fluo-4 calcium flux, FDSS; active compounds read high;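 active means plate-corrected calcium response at least 3 library SD above typical, normal starting fluorescence, not activating the receptor alone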;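 further: compound read alongside a low EC10 to EC30 dose of BAM8-22 agonist; peak minus trough fluorescence over baseline measured at the second addition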
MrgX1 ag reconf – human MrgX1 agonism, re-confirmation screen | shares compounds with MrgX1 agonist | MrgX1-HEK293, Fluo-4 calcium fluorescence, FDSS | activation, % at 10 µM | 78% of 600 active | AID 602412;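 active means calcium signal rise, corrected for plate position, at least 3 library SD high, with starting brightness within 5 such deviations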
HEK293 Ca flux – counter-screen for MrgX1 antagonists: effect in parental HEK293 cells; shares compounds with MrgX1 antagonist; fluorescence ratio F(max-min)/F0 at 10 µM; Fluo-4 calcium fluorescence, FDSS; 2% of 4,000 active; AID 624111;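 active means duplicate-averaged calcium fluorescence ratio at least three times the standard deviation of buffer wells, a nonspecific response in parental cells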
HEK293 Ca counter – MrgX1 allosteric activator counter-screen hit in parental HEK293 cells; shares compounds with MrgX1 antagonist; parental HEK293 calcium flux, Fluo-4 fluorescence ratio; active compounds read high; fluorescence ratio F(max-min)/F0 at 10 µM; 0.4% of 4,000 active; AID 624114;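 active means calcium fluorescence ratio, averaged over duplicates, at least 3 SD of the buffer-well ratio, meaning a nonspecific response in receptor-free cells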;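 further: untransfected parental HEK293 lacking MrgX1 used as counterscreen for MrgX1 allosteric activators; fluorescence change taken during the second addition on a kinetic imager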
HEK293 Ca cntr2 – activity in parental HEK293 cells lacking MrgX1 receptor. fluorescence ratio F(max-min)/F0 at 10 µM. shares compounds with MrgX1 antagonist. 8.7% of 4,000 active. AID 624115. Fluo-4 calcium fluorescence (FDSS); active compounds read high;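 active means calcium fluorescence ratio at least three times the spread of buffer wells, meaning a non-specific response in parental cells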
Numbers without * were called inactive; i = inactive; · = no result shown. Rows were chosen to be rich in hits. Some 3.8% of all compounds tested hit in one or more screens of this group.

SMILES | Hep lipid drop | MrgX1 antagonist | RGS4 block | MrgX1 agonist | RGS4 act | MrgX1 allo act | MrgX1 ag reconf | HEK293 Ca flux | HEK293 Ca counter | HEK293 Ca cntr2
NC(=O)N1c2ccccc2CC(=O)c2ccccc21 | -5 | i | i | 47* | i | i | 251%* | i | i | 52*
O=C(CN(c1ccc(F)cc1)S(=O)(=O)c1ccc2c(c1)OCCO2)Nc1cccnc1 | -12 | i | i | 40* | i | i | i | i | i | i
CCOC(=O)C1(Cc2ccccc2C(F)(F)F)CCN(CC2CC2)CC1 | -1 | i | i | i | i | i | · | · | · | ·
CC1CN(C(=O)c2ccc(N3CCCCC3)c([N+](=O)[O-])c2)CC(C)O1 (stereo not drawn) | 12 | i | i | i | i | i | · | · | · | ·
COc1ccc(N=C2NC(=O)S/C2=C\c2ccc(N(C)C)cc2)cc1 | · | i | i | 26* | -7.2* | i | 230%* | i | i | 57*
CN1[C@@H]2CCC[C@H]1CC(NC(=O)c1nn(C)c3ccccc13)C2 (stereo partly drawn) | · | i | · | i | · | i | · | · | · | ·
Cc1cc(N2CCOCC2)nc(N)n1 | -10 | i | i | 73* | i | i | 275%* | i | i | 78*
O=C(NCCCN1CCN(c2ccccc2F)CC1)C1CCC(=O)N1C1CCCC1 (stereo not drawn) | -103 | i | i | i | i | i | · | · | · | ·
COc1ccc(C2C(C#N)=C(N)Oc3cccc(O)c32)cc1 (stereo not drawn) | -15 | i | i | 28* | i | i | i | i | i | i
COc1cc(C(=O)NC(=S)NNC(=O)[C@H]2C[C@@H]2c2ccccc2)cc(OC)c1OC | 2 | i | i | 96* | i | i | 386%* | i | i | 76*
O=C1C(=O)N(Cc2cccs2)c2ccccc21 | -1 | i | i | 33* | i | i | 185%* | i | i | i
Cc1ccc(-n2c(=O)[nH]c3c(oc4ccccc43)c2=O)cc1 | -4 | i | i | 78* | i | i | 396%* | i | i | 118*
O=C(/C=C/c1ccccc1)NC(=S)NNC(=O)Cc1cccs1 | -1 | i | i | 71* | i | i | 262%* | i | i | 73*
Cc1onc(-c2ccccc2)c1C(=O)NNC(=S)NC(=O)c1ccc(Cl)cc1Cl | 9 | i | i | 180* | i | i | 714%* | i | i | 115*
N#Cc1cn(CC(=O)NCC2CCCO2)c2ccccc12 (stereo not drawn) | · | i | i | i | i | i | · | · | · | ·
C=CCn1cccc(C(=O)Nc2ccc(F)cc2)c1=O | -3 | i | i | i | i | i | · | · | · | ·
Cc1ccccc1C(=O)NNC(=S)NC(=O)c1ccc(Cl)cc1Cl | -3 | i | i | 172* | -10* | i | 776%* | i | i | 154*
Cc1onc(-c2ccccc2)c1C(=O)NNC(=S)NC(=O)/C=C/c1ccccc1 | 23 | i | i | 95* | i | i | 455%* | i | i | 72*
CCCCNC(=O)N(O)C1N(CCCC)C(=O)N(CC(=O)OC)C1(C)C (stereo not drawn) | -4 | i | i | i | i | i | · | · | · | ·
Cc1ccccc1NC(=O)c1ccc2c(c1)OCCO2 | 8 | i | i | i | i | i | · | · | · | ·
Cc1cc(C)c2c(=O)n(CC(=O)NC3CCCC3)sc2n1 | 1 | i | i | 29* | i | i | 183%* | i | i | i
O=C(O)c1ccc(N(c2ccccc2)c2ccccc2)cc1 | -20 | i | · | i | · | i | · | · | · | ·
CN1C(=O)c2ccc(N3CCCC3)cc2C1=O | · | i | i | i | i | i | · | · | · | ·
C/C(=N\OCC(=O)Nc1ccccc1C(=O)O)c1cccs1 | -1 | i | i | i | i | i | · | · | · | ·
COc1ccc(-c2nn(-c3ccccc3)cc2/C=N/NS(=O)(=O)c2ccccc2)cc1 | · | i | i | i | i | i | · | · | · | ·
SMILES | Hep lipid drop | MrgX1 antagonist | RGS4 block | MrgX1 agonist | RGS4 act | MrgX1 allo act | MrgX1 ag reconf | HEK293 Ca flux | HEK293 Ca counter | HEK293 Ca cntr2
COc1ccc(/C=C/C(=O)NC(=S)NNC(=O)Cc2cccs2)cc1 | 8 | i | i | i | i | i | · | · | · | ·
Nc1c(C(=O)Nc2nc3ccccc3s2)sc2nc(-c3cccs3)ccc12 | · | i | i | 29* | i | i | 157%* | i | i | i
CCOC(=O)Cn1c(CCC(=O)O)ccc1-c1ccc(F)cc1 | -16 | i | i | 45* | i | i | 170%* | i | i | i
Cc1cccc(N/C(N)=N/c2nc(C)cc(C)n2)c1 | · | i | i | 69* | i | i | 358%* | i | i | 76*
COc1ccc(NC(=O)C/C(C)=N/NC(=O)c2cnccn2)c(OC)c1 | 16 | i | i | i | i | i | · | · | · | ·
Cc1ccc2[nH]c(CNC(=O)c3ccc(F)cc3)cc2c1 | 1 | i | i | i | i | i | · | · | · | ·
CCC(=O)N1CCN(c2ccc(NC(=O)COc3ccc(C)cc3C)cc2)CC1 | -25 | i | i | i | i | i | · | · | · | ·
O=[N+]([O-])c1ccc(NC(=S)N2CCN(c3ccccc3)CC2)cc1 | 1 | i | i | i | i | i | · | · | · | ·
NC1=NC(c2ccccc2C(F)(F)F)N(c2ccc(F)c(Cl)c2)C(N)=N1 (stereo not drawn) | 2 | i | i | i | i | i | · | · | · | ·
O=C(Nc1cccc(F)c1)C1CCCN(S(=O)(=O)c2cnc[nH]2)C1 (stereo not drawn) | 6 | i | i | i | i | i | · | · | · | ·
CCCn1c(=O)c(C(=O)NNC(=O)c2ccccc2Cl)c(O)c2ccccc21 | -4 | i | i | 97* | i | i | 308%* | i | i | 64*
Cc1ccc(NC(=O)CCl)cc1S(=O)(=O)N1CCCCCC1 | 6 | i | i | 29* | i | i | 169%* | i | i | i
CCN1C(=O)/C(=C\N2CCCc3ccccc32)SC1=S | 7 | i | i | i | i | i | · | · | · | ·
